Results from ChEMBL document CHEMBL1128739, “Structure-activity relationships in the 8-amino-6,7,8,9-tetrahydro-3H-benz[e]indole ring system. 2. Effects of 8-amino nitrogen substitution on serotonin receptor binding and pharmacology” (J Med Chem, 1995).
pKi: −log10 of the molar value. Calls of active or inactive are those of the source. The calls are words filed in the database; no cut-off is given here.

Key:
Rattus norvegicus [1] = assay: In vivo changes in different brain area levels of 5-HTP in reserpinized rat corpus striatum.; assay type: functional
How it was run: (§1)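 Male Sprague-Dawley rats (200-300 g) pretreated with reserpine 5 mg/kg sc 18 h before. Injection volume 5 mL/kg at neutral pH. Brain-region 5-HTP measured by HPLC with electrochemical detection. Dose-response curves used four to six doses, n = 4.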

Rattus norvegicus [2] = assay: In vivo changes in different brain area levels of 5-HTP in reserpinized rat limbic system.; assay type: functional; how it was run: as §1
Rattus norvegicus [3] = assay: The compound was tested in vivo for biochemical effect against the changes in different brain area levels of DOPA in reserpinized rat limbic system at dose 12.5 uM/kg; Partial effect; assay type: functional, organism-based
[4] = molecular target: 5-hydroxytryptamine receptor 1D (Homo sapiens, UniProt P28221); assay: In vitro binding affinity against cloned mammalian 5-hydroxytryptamine 1D receptor alpha expressed in CHO cells, by using [3H]5-HT as radioligand; assay type: cell-based
Sequence of 5-hydroxytryptamine receptor 1D (P28221 whole entry): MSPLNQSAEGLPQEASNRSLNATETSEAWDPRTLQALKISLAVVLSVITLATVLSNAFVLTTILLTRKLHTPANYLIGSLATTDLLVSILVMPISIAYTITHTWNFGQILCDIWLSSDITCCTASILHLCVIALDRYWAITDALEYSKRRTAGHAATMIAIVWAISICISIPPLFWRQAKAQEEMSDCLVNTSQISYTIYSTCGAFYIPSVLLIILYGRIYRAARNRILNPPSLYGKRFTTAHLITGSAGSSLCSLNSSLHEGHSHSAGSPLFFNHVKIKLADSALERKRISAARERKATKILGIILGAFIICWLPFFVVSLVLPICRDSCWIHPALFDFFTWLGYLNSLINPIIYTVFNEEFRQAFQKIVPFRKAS
How it was run: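 Competition binding on CHO-cell membranes (20-60 μg protein) in 50 mM Tris, 5 mM MgCl2, 0.1% ascorbic acid, pH 7.4. Nonspecific binding defined with excess serotonin. 11 drug concentrations, each in duplicate. Incubated 1 h at room temperature, protected from light, then filtered and scintillation counted. IC50 taken from a one-site fit; Ki by Cheng-Prusoff.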

Rattus norvegicus [5] = assay: In vivo for biochemical effect against brain area levels of 5-HTP in reserpinized rat hemispheres (mainly cortex).; assay type: functional
How it was run: (§2)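 Male Sprague-Dawley rats (200-300 g) pretreated with reserpine 5 mg/kg sc 18 h before. Injection volume 5 mL/kg, test solutions at neutral pH. DOPA and 5-HTP in limbic system, striatum and hemispheres measured by HPLC with electrochemical detection. Dose-response curves from four to six dose levels (n = 4) per brain area.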

Rattus norvegicus [6] = assay: The compound was tested in vivo for biochemical effect against the changes in different brain area levels of DOPA in reserpinized rat corpus striatum at dose 12.5 uM/kg; Partial effect; assay type: functional, organism-based; how it was run: as §2
Rattus norvegicus [7] = assay: The compound was tested in vivo for biochemical effect against the changes in different brain area levels of DOPA in reserpinized rat hemispheres (mainly cortex)at dose 12.5 uM/kg; Inactive; assay type: functional, organism-based
D(2) dopamine receptor [8] = molecular target: T1, D(2) dopamine receptor (Rattus norvegicus, UniProt P61169); assay: In vitro binding affinity against cloned mammalian Dopamine receptor D2 expressed in CHO cells using [3H]U-86170 as radioligand; assay type: cell-based; conditions: read-out: Ki
T1 sequence (P61169 whole entry): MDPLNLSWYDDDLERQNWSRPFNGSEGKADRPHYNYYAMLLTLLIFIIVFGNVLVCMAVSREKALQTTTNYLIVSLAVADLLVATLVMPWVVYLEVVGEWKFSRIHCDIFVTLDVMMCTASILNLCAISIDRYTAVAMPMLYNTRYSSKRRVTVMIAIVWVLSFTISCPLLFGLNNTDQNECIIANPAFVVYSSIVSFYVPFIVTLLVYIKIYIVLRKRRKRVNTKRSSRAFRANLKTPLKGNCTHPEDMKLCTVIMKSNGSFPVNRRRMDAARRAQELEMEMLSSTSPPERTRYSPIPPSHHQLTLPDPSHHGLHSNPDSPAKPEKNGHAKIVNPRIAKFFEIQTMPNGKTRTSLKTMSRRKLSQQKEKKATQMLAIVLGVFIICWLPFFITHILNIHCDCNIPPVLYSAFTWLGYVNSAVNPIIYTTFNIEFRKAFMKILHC
How it was run: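 Membranes from CHO cells (20-60 μg protein) in 20 mM HEPES, 10 mM MgSO4, pH 7.4. Nonspecific binding defined with excess haloperidol. 11 concentrations, each in duplicate. Incubated 1 h at room temperature, then filtered and counted. IC50 from a one-site competition fit, converted to Ki by Cheng-Prusoff.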

D(3) dopamine receptor = D(3) dopamine receptor (Rattus norvegicus, UniProt P19020); assay: In vitro binding affinity against cloned mammalian Dopamine receptor D3 expressed in CHO cells by, using [3H]-spiperone as radioligand; assay type: cell-based; conditions: read-out: Ki
Sequence of D(3) dopamine receptor (P19020 whole entry): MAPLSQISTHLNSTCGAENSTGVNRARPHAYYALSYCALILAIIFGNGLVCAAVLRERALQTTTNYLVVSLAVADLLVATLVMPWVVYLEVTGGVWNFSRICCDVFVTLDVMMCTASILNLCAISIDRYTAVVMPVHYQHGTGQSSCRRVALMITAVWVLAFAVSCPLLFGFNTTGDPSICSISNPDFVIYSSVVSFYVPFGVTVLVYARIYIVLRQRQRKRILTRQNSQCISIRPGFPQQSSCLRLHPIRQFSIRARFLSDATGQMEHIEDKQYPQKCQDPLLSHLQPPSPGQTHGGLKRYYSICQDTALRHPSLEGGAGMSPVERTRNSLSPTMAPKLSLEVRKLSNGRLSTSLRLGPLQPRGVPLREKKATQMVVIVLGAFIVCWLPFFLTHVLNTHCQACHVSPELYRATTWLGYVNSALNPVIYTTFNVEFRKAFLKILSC

[9] = molecular target: T2, 5-hydroxytryptamine receptor 1B (Homo sapiens, UniProt P28222); assay: In vitro binding affinity against cloned mammalian 5-hydroxytryptamine 1D receptor beta expressed in CHO cells, by using [3H]5-HT as radioligand; assay type: cell-based
T2 sequence (P28222 whole entry): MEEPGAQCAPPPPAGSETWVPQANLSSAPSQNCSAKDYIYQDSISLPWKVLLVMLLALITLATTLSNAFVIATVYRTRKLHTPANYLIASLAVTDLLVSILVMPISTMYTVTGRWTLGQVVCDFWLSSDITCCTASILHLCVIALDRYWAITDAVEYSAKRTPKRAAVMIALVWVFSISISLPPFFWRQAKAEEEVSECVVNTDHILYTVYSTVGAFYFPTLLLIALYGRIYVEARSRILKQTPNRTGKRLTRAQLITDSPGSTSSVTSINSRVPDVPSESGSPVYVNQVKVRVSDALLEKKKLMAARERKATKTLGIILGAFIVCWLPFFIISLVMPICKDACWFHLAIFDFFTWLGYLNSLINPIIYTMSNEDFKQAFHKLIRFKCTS
How it was run: (§3)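 Membranes from CHO cells stably expressing the cloned receptor, made by mechanical disruption in ice-cold Tris/EDTA/EGTA pH 7.4 and differential centrifugation. [3H]serotonin at 1.7 nM in 50 mM Tris, 5 mM MgCl2, 0.1% ascorbic acid, pH 7.4. 11 drug concentrations in duplicate, 1 h at room temperature protected from light, then filtration. Excess serotonin defines nonspecific binding. One-site IC50 fit, Ki by Cheng-Prusoff.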

D(2) dopamine receptor [10] = molecular target: T1, D(2) dopamine receptor; assay: Binding affinity rat Dopamine receptor D2 expressed in CHO-K1 cells by [3H]U-86170 displacement.; assay type: cell-based
Rattus norvegicus [11] = assay: The compound was tested in vivo for biochemical effect against the changes in different brain area levels of DOPA in reserpinized rat hemispheres (mainly cortex) at dose of 3.1 micro/kg; Inactive; assay type: functional, organism-based; how it was run: as §2
[12] = molecular target: T2, 5-hydroxytryptamine receptor 1B; assay: The compound was tested in vitro for binding affinity against cloned mammalian 5-hydroxytryptamine 1D receptor beta expressed in CHO cells, by using [3H]5-HT as radioligand; assay type: cell-based; parameters: concentration or dose not given beside the values; conditions: concentration not given here; how it was run: as §3
Rattus norvegicus [13] = assay: The compound was tested in vivo for biochemical effect against the changes in different brain area levels of DOPA in reserpinized rat hemispheres (mainly cortex)at does 12.5 uM/kg; Inactive; assay type: functional, organism-based; how it was run: as §2
Rattus norvegicus [14] = assay: The compound was tested in vivo for biochemical effect against the changes in different brain area levels of DOPA in reserpinized rat limbic system at does 12.5 uM/kg; Partial effect; assay type: functional, organism-based; how it was run: as §2
[15] = molecular target: D(3) dopamine receptor (Rattus norvegicus) (UniProt P19020); assay: The compound was tested in vitro for binding affinity against cloned mammalian Dopamine receptor D3 expressed in CHO cells by, using [3H]spiperone as radioligand; inactive at 10E-6 M; assay type: cell-based
Sequence of D(3) dopamine receptor (Rattus norvegicus) (P19020 whole entry): as the sequence (P19020 whole entry) above

Rattus norvegicus [16] = assay: The compound was tested in vivo for biochemical effect against the changes in different brain area levels of DOPA in reserpinized rat hemispheres (mainly cortex)at dose 12.5 uM/kg; inactive; assay type: functional, organism-based; how it was run: as §2
Rattus norvegicus [17] = assay: The compound was tested in vivo for biochemical effect against the changes in different brain area levels of DOPA in reserpinized rat corpus striatum; assay type: functional; how it was run: as §2
Rattus norvegicus [18] = assay: The compound was tested in vivo for biochemical effect against the changes in different brain area levels of DOPA in reserpinized rat limbic system; assay type: functional
How it was run: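 Rats (male Sprague-Dawley, 200-300 g) received reserpine 5 mg/kg sc 18 h before. Injections 5 mL/kg at neutral pH. DOPA accumulation measured by HPLC with electrochemical detection as an index of DA or NE synthesis rate. Four to six dose levels, n = 4. ED50 from a sigmoidal fit.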

pKi [4] | pKi [9] | SMILES | pKi (D(3) dopamine receptor) | pKi (D(2) dopamine receptor [10]) | other results
8.70 | 7.34 | CCCN(CCc1cccs1)C1CCc2ccc3[nH]cc(C=O)c3c2C1 (stereo not given) | 7.32 |  | ED50 (Rattus norvegicus [1]): 0.044 µmol/kg; ED50 (Rattus norvegicus [2]): 0.082 µmol/kg; ED50 (Rattus norvegicus [3]): Weak activity; ED50 (Rattus norvegicus [5]): 0.11 µmol/kg; ED50 (Rattus norvegicus [6]): Weak activity; ED50 (Rattus norvegicus [7]): inactive; pKi (D(2) dopamine receptor [8]): 7.60
 |  | CCCN(CCCCN1C(=O)CC(C)(C)CC1=O)[C@@H]1CCc2ccc3[nH]ccc3c2C1 |  | 8.19 | 
8.70 | 7.96 | CCCN(CCCc1ccccc1)C1CCc2ccc3[nH]cc(C=O)c3c2C1 (stereo not given) | 7.38 |  | pKi (D(2) dopamine receptor [8]): 7.89
8.55 | 7.25 | CCCN(CCc1ccccc1)C1CCc2ccc3[nH]cc(C=O)c3c2C1 (stereo not given) | 7.09 |  | pKi (D(2) dopamine receptor [8]): 7.21
 |  | CCCN(CCC)[C@H]1CCc2ccc3[nH]ccc3c2C1 |  |  | ED50 (Rattus norvegicus [11]): inactive
8.01 | 6.94 | CCCN(CCCCN1C(=O)CC(C)(C)CC1=O)C1CCc2ccc3[nH]cc(C=O)c3c2C1 (stereo not given) | 6.35 |  | pKi (D(2) dopamine receptor [8]): 6.87
 |  | CCCN(CCC)[C@H]1CCc2ccc3[nH]cc(C=O)c3c2C1 |  |  | ED50 (Rattus norvegicus [13]): inactive; ED50 (Rattus norvegicus [6]): Weak activity; ED50 (Rattus norvegicus [14]): Weak activity
6.47 |  | c1cc2c3c(ccc2[nH]1)CCC(N1CCCCCC1)C3 (stereo not given) |  | 7.00 | inhibition [12]: < 45%; inhibition [15]: < 45%
7.89 |  | CCCN(CCc1cccs1)C1CCc2ccc3[nH]ccc3c2C1 (stereo not given) | 8.26 | 8.26 | inhibition [12]: < 45%

SMILES | pKi [4] | pKi [9] | pKi (D(3) dopamine receptor) | pKi (D(2) dopamine receptor [10]) | other results
CCCN(CCCCN1C(=O)CC(C)(C)CC1=O)C1CCc2ccc3[nH]ccc3c2C1 (stereo not given) | 7.59 | 6.65 | 7.54 | 7.82 | 
CCCN(C)C1CCc2ccc3[nH]ccc3c2C1 (stereo not given) | 6.77 |  | 6.95 | 7.48 | inhibition [12]: < 45%
CCCNC1CCc2ccc3[nH]ccc3c2C1 (stereo not given) | 7.16 | 6.32 | 6.94 | 7.32 | 
CCCN(CCC)C1CCc2ccc3[nH]ccc3c2C1 (stereo not given) | 7.41 |  |  |  | 
CN(C)C1CCc2ccc3[nH]ccc3c2C1 (stereo not given) |  | 6.57 | 6.42 |  | 
CCCN(CC1CC1)C1CCc2ccc3[nH]ccc3c2C1 (stereo not given) | 7.12 |  | 7.30 | 7.48 | inhibition [12]: < 45%; ED50 (Rattus norvegicus [1]): 0.11 µmol/kg; ED50 (Rattus norvegicus [2]): 0.11 µmol/kg; ED50 (Rattus norvegicus [5]): 0.18 µmol/kg; ED50 (Rattus norvegicus [16]): inactive; ED50 (Rattus norvegicus [17]): 1.4 µmol/kg; ED50 (Rattus norvegicus [18]): 1.18 µmol/kg
